Reference: ChEMBL document CHEMBL1772942, “Synthesis and in vitro cytotoxic evaluation of N-alkylbromo and N-alkylphthalimido-isatins” (Bioorg Med Chem Lett, 2011)

Legend:
HCT-15 [1] = assay: Cytotoxicity against human HCT15 cells assessed as cell growth inhibition at 10 uM after 48 hrs by sulforhodamine B assay; type: functional; settings: HCT-15, 48 h, read-out: GI
Method in brief: (§1)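 Cell lines from NCI, grown in RPMI-1640 (2 mM glutamine, pH 7.4, 10% fetal calf serum, penicillin) at 37 °C, 5% CO2, 90% RH, viability >98% by trypan blue. 1×10^5 cells/ml seeded, grown 24 h, then compound added at 10 or 100 µM (DMSO stocks diluted in medium with gentamycin) for 48 h. TCA fixation, SRB staining, OD 540 nm; % growth inhibition versus untreated growth, blank-subtracted.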

HEp-2 [2] = assay: Cytotoxicity against human Hep2 cells assessed as cell growth inhibition at 10 uM after 48 hrs by sulforhodamine B assay; type: functional; settings: HEp-2, 48 h, read-out: GI; method in brief: as §1
A549 [3] = assay: Cytotoxicity against human A549 cells assessed as cell growth inhibition at 10 uM after 48 hrs by sulforhodamine B assay; type: functional; settings: A549, 48 h, read-out: GI; method in brief: as §1
A549 [4] = assay: Cytotoxicity against human A549 cells assessed as cell growth inhibition at 100 uM after 48 hrs by sulforhodamine B assay; type: functional; settings: A549, 48 h, read-out: GI; method in brief: as §1
HCT-15 [5] = assay: Cytotoxicity against human HCT15 cells assessed as cell growth inhibition at 100 uM after 48 hrs by sulforhodamine B assay; type: functional; settings: HCT-15, 48 h, read-out: GI; method in brief: as §1
THP-1 [6] = assay: Cytotoxicity against human THP1 cells assessed as cell growth inhibition at 100 uM after 48 hrs by sulforhodamine B assay; type: functional; settings: THP-1, 48 h, read-out: GI; method in brief: as §1
HEp-2 [7] = assay: Cytotoxicity against human Hep2 cells assessed as cell growth inhibition at 100 uM after 48 hrs by sulforhodamine B assay; type: functional; settings: HEp-2, 48 h, read-out: GI; method in brief: as §1
THP-1 [8] = assay: Cytotoxicity against human THP1 cells assessed as cell growth inhibition at 10 uM after 48 hrs by sulforhodamine B assay; type: functional; settings: THP-1, 48 h, read-out: GI; method in brief: as §1
HCT-15 [9] = assay: Cytotoxicity against human HCT15 cells after 48 hrs by sulforhodamine B assay; type: functional, cell-based; settings: HCT-15, 48 h
Method in brief: (§2)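 Sulforhodamine B assay on NCI-sourced cells in RPMI-1640/10% FCS, seeded at 1×10^5 cells/ml and left 24 h, then serial dilutions of 2×10^-2 M DMSO stocks in gentamycin medium added for 48 h (37 °C, 5% CO2). Cells fixed with cold TCA, SRB dye dissolved in Tris pH 10.4, OD read at 540 nm. IC50 is the concentration inhibiting 50% of cell viability.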

A549 [10] = assay: Cytotoxicity against human A549 cells after 48 hrs by sulforhodamine B assay; type: functional, cell-based; settings: A549, 48 h; method in brief: as §2
HeLa = assay: Cytotoxicity against human HeLa cells after 48 hrs by sulforhodamine B assay; type: functional, cell-based
PC-3 = assay: Cytotoxicity against human PC3 cells after 48 hrs by sulforhodamine B assay; type: functional, cell-based; settings: PC-3, 48 h
THP-1 [11] = assay: Cytotoxicity against human THP1 cells after 48 hrs by sulforhodamine B assay; type: functional, cell-based; settings: THP-1, 48 h; method in brief: as §2
COLO 205 = assay: Cytotoxicity against human COLO205 cells after 48 hrs by sulforhodamine B assay; type: functional, cell-based; settings: COLO 205, 48 h
HCT-15 [12] = assay: Cytotoxicity against human HCT15 cells assessed as cell growth inhibition at 1 uM after 48 hrs by sulforhodamine B assay; type: functional; settings: HCT-15, 48 h, read-out: GI
Method in brief: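 NCI-sourced cells in RPMI-1640 (2 mM glutamine, 10% FCS, penicillin), >98% trypan-blue viable, seeded at 1 × 10^5 cells/ml and grown 24 h (37 °C, 5% CO2). DMSO stocks diluted in medium with gentamycin; 48 h exposure. TCA fixation 1 h at 4 °C, 0.4% SRB stain 30 min, dye dissolved in Tris pH 10.4, OD 540 nm. Blank-subtracted; inhibition relative to untreated growth (100%).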

HEp-2 [13] = assay: Cytotoxicity against human Hep2 cells assessed as cell growth inhibition at 1 uM after 48 hrs by sulforhodamine B assay; type: functional; settings: HEp-2, 48 h, read-out: GI
A549 [14] = assay: Cytotoxicity against human A549 cells assessed as cell growth inhibition at 1 uM after 48 hrs by sulforhodamine B assay; type: functional; settings: A549, 48 h, read-out: GI
THP-1 [15] = assay: Cytotoxicity against human THP1 cells assessed as cell growth inhibition at 1 uM after 48 hrs by sulforhodamine B assay; type: functional; settings: THP-1, 48 h, read-out: GI

Row | SMILES | inhibition of growth at 10 µM (HCT-15 [1]) | inhibition of growth at 10 µM (HEp-2 [2]) | inhibition of growth at 10 µM (A549 [3]) | inhibition of growth at 100 µM (A549 [4]) | inhibition of growth at 100 µM (HCT-15 [5]) | inhibition of growth at 100 µM (THP-1 [6]) | inhibition of growth at 100 µM (HEp-2 [7]) | inhibition of growth at 10 µM (THP-1 [8]) | IC50 (HCT-15 [9]) | IC50 (A549 [10]) | IC50 (HeLa) | IC50 (PC-3) | IC50 (THP-1 [11]) | IC50 (COLO 205) | inhibition of growth at 1 µM (HCT-15 [12]) | inhibition of growth at 1 µM (HEp-2 [13]) | inhibition of growth at 1 µM (A549 [14]) | inhibition of growth at 1 µM (THP-1 [15])
1 | O=C1C(=O)N(CCN2C(=O)c3ccccc3C2=O)c2ccccc21 | 3% | 10% | 18% | 43% | 86% | 96% | 68% | 9% | – | – | – | – | – | – | – | – | – | –
2 | O=C1C(=O)N(CCCCCBr)c2ccccc21 | 62% | 40% | 0% | 40% | 91% | 91% | 81% | 85% | 8.46 µM | > 100 µM | 5.49 µM | 11.5 µM | 42.3 µM | > 100 µM | – | – | – | –
3 | O=C1C(=O)N(CCCCCN2C(=O)c3ccccc3C2=O)c2ccccc21 | 9% | 10% | 4% | 36% | 97% | 93% | 85% | 60% | – | – | – | – | – | – | – | – | – | –
4 | O=C1C(=O)N(CCBr)c2ccccc21 | 4% | 14% | 38% | 44% | 89% | 96% | 71% | 14% | – | – | – | – | – | – | – | – | – | –
5 | O=C1C(=O)N(CCCCCCBr)c2ccccc21 | 67% | 48% | 0% | 53% | 95% | 93% | 86% | 94% | 12.4 µM | > 100 µM | 12 µM | 11.7 µM | 26.5 µM | > 100 µM | – | – | – | –
6 | O=c1[nH]cc(F)c(=O)[nH]1 [FLUOROURACIL] | – | – | – | – | – | – | – | – | – | – | – | – | – | – | 31% | – | – | –
7 | CO[C@@]12[C@H](COC(N)=O)C3=C(C(=O)C(C)=C(N)C3=O)N1C[C@@H]1N[C@@H]12 [MITOMYCIN] | – | – | – | – | – | – | – | – | – | – | – | – | – | – | – | 31% | – | –
8 | COc1cccc2c1C(=O)c1c(O)c3c(c(O)c1C2=O)C[C@@](O)(C(=O)CO)C[C@@H]3O[C@H]1C[C@H](N)[C@H](O)[C@H](C)O1 [DOXORUBICIN] | – | – | – | – | – | – | – | – | – | – | – | – | – | – | – | – | 55% | 96%
9 | O=C1C(=O)N(CCCBr)c2ccccc21 | 59% | 36% | 0% | 37% | 93% | 95% | 93% | 80% | 13.8 µM | > 100 µM | 7.77 µM | 15.3 µM | > 100 µM | > 100 µM | – | – | – | –
10 | O=C1C(=O)N(CCCCBr)c2ccccc21 | 62% | 33% | 30% | 49% | 88% | 90% | 68% | 90% | 11.8 µM | > 100 µM | 4.57 µM | 10.9 µM | 12.4 µM | 54.2 µM | – | – | – | –
11 | O=C1C(=O)N(CCCCCCN2C(=O)c3ccccc3C2=O)c2ccccc21 | 49% | 39% | 0% | 14% | 91% | 95% | 90% | 96% | 9.73 µM | > 100 µM | 8.82 µM | 12.8 µM | > 100 µM | > 100 µM | – | – | – | –
12 | O=C1C(=O)N(CCCN2C(=O)c3ccccc3C2=O)c2ccccc21 | 1% | 11% | 0% | 1% | 58% | 96% | 30% | 8% | – | – | – | – | – | – | – | – | – | –
13 | O=C1C(=O)N(CCCCN2C(=O)c3ccccc3C2=O)c2ccccc21 | 4% | 15% | 0% | 36% | 89% | 92% | 73% | 44% | – | – | – | – | – | – | – | – | – | –
